The target of assay [1] is T1, Adenosine receptor A2b (Homo sapiens) (UniProt P29275).
T1 sequence (whole entry): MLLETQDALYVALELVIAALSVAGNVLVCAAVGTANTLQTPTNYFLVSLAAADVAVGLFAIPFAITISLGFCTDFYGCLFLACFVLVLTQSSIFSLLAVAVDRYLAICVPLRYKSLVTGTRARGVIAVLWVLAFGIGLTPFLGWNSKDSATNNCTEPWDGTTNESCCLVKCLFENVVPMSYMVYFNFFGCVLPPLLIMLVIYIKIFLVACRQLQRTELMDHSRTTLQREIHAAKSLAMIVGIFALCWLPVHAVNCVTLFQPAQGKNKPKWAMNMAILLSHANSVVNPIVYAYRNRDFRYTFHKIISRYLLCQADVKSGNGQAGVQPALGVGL
Put plainly: Antagonist activity at human adenosine receptor A2b expressed in CHO cell membranes assessed as inhibition of NECA-induced cAMP accumulation incubated for 15 mins in presence of [3H]cAMP by liquid scintillation counting. In kind it is functional. A digest of the protocol:
(§1)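 Stably transfected CHO cells (human A2A or A2B) grown in DMEM-F12 with 10% FCS at 37 °C, 5% CO2. The cells were seeded at 200,000/well, washed after 24 h and held 2 h in HBSS (pH 7.3) with 1 U/ml adenosine deaminase. Ro20-1724 was added to 40 µM final for 15 min, then NECA dilutions ± one fixed test concentration in 2.5% DMSO, in duplicate.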

Another assay deals with T2, Adenosine receptor A3 (Homo sapiens, UniProt P0DMS8).
T2 sequence (P0DMS8 whole entry): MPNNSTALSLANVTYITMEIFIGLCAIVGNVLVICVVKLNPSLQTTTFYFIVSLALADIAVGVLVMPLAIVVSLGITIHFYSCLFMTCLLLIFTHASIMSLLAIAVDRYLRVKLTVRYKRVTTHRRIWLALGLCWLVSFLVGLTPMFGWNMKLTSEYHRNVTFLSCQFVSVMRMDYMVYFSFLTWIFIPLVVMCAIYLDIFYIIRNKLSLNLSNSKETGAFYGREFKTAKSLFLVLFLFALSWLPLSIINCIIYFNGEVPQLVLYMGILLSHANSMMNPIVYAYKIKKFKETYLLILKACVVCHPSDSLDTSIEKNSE
Put plainly: Displacement of [3H]PSB-11 from recombinant human adenosine receptor A3 expressed in CHO cell membranes.

A further assay concerns the target T3, Adenosine receptor A2b (Homo sapiens, UniProt P29275).
T3 sequence (P29275 whole entry): T1 sequence (whole entry)
Put plainly: Displacement of [3H]PSB-603 from recombinant human adenosine receptor A2b expressed in CHO cell membranes. A digest of the protocol: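 Membranes came from CHO cells expressing recombinant receptors (human A1, A2A, A2B, A3; rat A2B, A3). Radioligands were [3H]CCPA for A1 and [3H]PSB-11 or [3H]NECA for A3. A single high concentration was screened first, in three experiments for A1/A2A and two for A2B/A3.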

Assay [2] has as its target T4, Adenosine receptor A3 (Rattus norvegicus) (UniProt P28647).
T4 sequence (whole entry): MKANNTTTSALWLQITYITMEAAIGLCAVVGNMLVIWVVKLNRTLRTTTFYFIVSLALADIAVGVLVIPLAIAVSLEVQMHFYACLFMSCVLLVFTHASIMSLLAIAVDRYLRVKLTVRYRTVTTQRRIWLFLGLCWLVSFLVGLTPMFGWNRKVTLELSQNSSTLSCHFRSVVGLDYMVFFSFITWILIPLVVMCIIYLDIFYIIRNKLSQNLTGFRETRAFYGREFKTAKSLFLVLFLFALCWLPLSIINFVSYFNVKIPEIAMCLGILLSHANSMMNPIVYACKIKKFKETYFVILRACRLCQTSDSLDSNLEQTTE
Put plainly: Displacement of [3H]NECA from recombinant rat adenosine receptor A3 expressed in CHO cell membranes at 1 uM. A digest of the protocol:
(§2)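 Membranes came from CHO cells expressing recombinant receptors (human A1, A2A, A2B, A3; rat A2B, A3). Radioligands were [3H]CCPA for A1 and [3H]PSB-11 or [3H]NECA for A3. A single high concentration was screened first, in three experiments for A1/A2A and two for A2B/A3. Full inhibition curves spanning at least 3 log units were run for potent compounds.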

In assay [3] the test system is CHO. Description: Selectivity ratio of Ki for recombinant rat adenosine receptor A2b expressed in CHO cell membranes to Ki for recombinant human adenosine receptor A2b expressed in CHO cell membranes. It counts as cell-based.
For assay [4], the system named is CHO. Put plainly: Selectivity ratio of Ki for recombinant rat adenosine receptor A3 expressed in CHO cell membranes to Ki for recombinant human adenosine receptor A3 expressed in CHO cell membranes. In kind it is cell-based.
For assay [5], the target named is T1, Adenosine receptor A2b (Homo sapiens). Put plainly: Displacement of [3H]PSB-603 from recombinant human adenosine receptor A2b expressed in CHO cell membranes at 1 uM. In a few lines: as §2
The subject of assay [6] is CHO. Put plainly: Selectivity ratio of Ki for recombinant human adenosine receptor A1 expressed in CHO cell membranes to Ki for adenosine receptor A1 in rat brain cortical membranes. It counts as cell-based.
For the next assay, the target named is Adenosine receptor A2a (Homo sapiens, UniProt P29274). Description: Antagonist activity at human adenosine receptor A2a expressed in CHO cell membranes assessed as inhibition of NECA-induced cAMP accumulation incubated for 15 mins in presence of [3H]cAMP by liquid scintillation counting. It counts as functional. In a few lines:
as §1

This is an account of results in ChEMBL document CHEMBL3826885, “Similarities and differences in affinity and binding modes of tricyclic pyrimido- and pyrazinoxanthines at human and rat adenosine receptors” (Bioorg Med Chem, 2016).

Sequence of Adenosine receptor A2a (P29274 whole entry): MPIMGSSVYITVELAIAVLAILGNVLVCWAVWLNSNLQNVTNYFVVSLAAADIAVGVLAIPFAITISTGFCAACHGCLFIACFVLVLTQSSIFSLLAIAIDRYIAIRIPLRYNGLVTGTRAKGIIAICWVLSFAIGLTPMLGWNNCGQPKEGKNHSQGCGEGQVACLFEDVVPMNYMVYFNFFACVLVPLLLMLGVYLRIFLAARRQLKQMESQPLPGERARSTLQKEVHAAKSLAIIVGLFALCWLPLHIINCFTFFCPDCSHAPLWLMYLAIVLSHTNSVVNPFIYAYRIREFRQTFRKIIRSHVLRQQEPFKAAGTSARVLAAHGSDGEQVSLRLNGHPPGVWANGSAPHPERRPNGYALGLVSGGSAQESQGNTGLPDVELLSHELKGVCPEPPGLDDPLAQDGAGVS

In the case of `CCCCn1c(=O)c2c(nc3n2CCCN3CCc2ccc(OCCN(CC)CC)cc2)n(CCCC)c1=O`, the Kb in [1] was 547 nM. In addition, the Ki on Adenosine receptor A3 was 310 nM; at Adenosine receptor A2b, 109 nM. Further, the inhibition came to 15% in assay [2] and 87% in assay [5]. The Ratio Ki was 10 in the assay with CHO [3], greater than 3 with CHO [4] and 19 in the assay with CHO [6].

Turning to `CCN(CC)CCOc1ccc(CCN2CCCn3c2nc2c3c(=O)n(C)c(=O)n2C)cc1`, the Ki at Adenosine receptor A3 and at Adenosine receptor A2b was greater than 1000 nM each time. Further, the inhibition in assay [2] and in assay [5] was 6% throughout. The Kb at Adenosine receptor A2a was determined as 839 nM.
